In ChEMBL document CHEMBL2150901, “Synthesis and biological activity of tricyclic cycloalkylimidazo-, pyrimido- and diazepinopurinediones” (Eur J Med Chem, 2011):
Calls of active or inactive are those of the source. No cut-off for these calls is given here.

What was measured:
Adenosine receptor A1 [1] = target: T1, Adenosine receptor A1 (Homo sapiens, UniProt P30542); assay: Displacement of [3H]CCPA from human recombinant adenosine A1 receptor expressed in CHO cells; type: cell-based
T1 sequence (P30542 whole entry): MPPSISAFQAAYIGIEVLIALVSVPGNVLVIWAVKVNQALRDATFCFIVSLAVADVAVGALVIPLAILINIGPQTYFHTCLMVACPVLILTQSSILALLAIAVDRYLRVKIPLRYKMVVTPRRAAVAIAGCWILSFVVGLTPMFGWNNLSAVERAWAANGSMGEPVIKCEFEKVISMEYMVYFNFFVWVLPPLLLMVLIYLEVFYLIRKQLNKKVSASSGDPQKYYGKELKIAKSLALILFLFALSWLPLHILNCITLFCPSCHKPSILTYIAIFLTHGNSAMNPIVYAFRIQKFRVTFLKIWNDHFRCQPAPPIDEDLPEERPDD

Mus musculus [2] = assay: Anticonvulsant activity in F1 albino mouse assessed as protection against subcutaneous pentylenetetrazole-induced seizures at 300 mg/kg, ip after 1 hr; type: functional, organism-based; parameters: dose 300 mg/kg
In short: (§1)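 Male albino F-1 mice (18–25 g), groups of 1–5 (rotorod 2–8). Compound given ip as a suspension in 0.5% methylcellulose at 30, 100 and 300 mg/kg. Seizures by maximal electroshock or subcutaneous pentylenetetrazole; neurotoxicity by rotorod. Read at 0.5 and 4 h, with some at 0.25, 1 and 2 h. Value is the minimum active dose, with protected (or toxic)/tested animals.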

Mus musculus [3] = assay: Anticonvulsant activity in F1 albino mouse assessed as protection against maximal electroshock-induced seizures at 300 mg/kg, ip after 0.25 hrs; type: functional, organism-based; parameters: dose 300 mg/kg; in short: as §1
Mus musculus [4] = assay: Neurotoxicity in F1 albino mouse assessed as minimal motor impairment at 300 mg/kg, ip after 0.25 hrs by rotorod test; type: toxicity, organism-based; parameters: dose 300 mg/kg, route intraperitoneal; details: in vivo; in short: as §1
Mus musculus [5] = assay: Anticonvulsant activity in F1 albino mouse assessed as protection against maximal electroshock-induced seizures at 300 mg/kg, ip after 4 hrs; type: functional, organism-based; parameters: dose 300 mg/kg; in short: as §1
Mus musculus [6] = assay: Anticonvulsant activity in F1 albino mouse assessed as protection against subcutaneous pentylenetetrazole-induced seizures at 300 mg/kg, ip after 4 hrs; type: functional, organism-based; parameters: dose 300 mg/kg; in short: as §1
Adenosine receptor A2a [7] = target: Adenosine receptor A2a (Homo sapiens, UniProt P29274); assay: Displacement of [3H]MSX-2 from human recombinant adenosine A2A receptor expressed in CHO cells; type: cell-based
Sequence of Adenosine receptor A2a (Homo sapiens, UniProt P29274) (P29274 whole entry): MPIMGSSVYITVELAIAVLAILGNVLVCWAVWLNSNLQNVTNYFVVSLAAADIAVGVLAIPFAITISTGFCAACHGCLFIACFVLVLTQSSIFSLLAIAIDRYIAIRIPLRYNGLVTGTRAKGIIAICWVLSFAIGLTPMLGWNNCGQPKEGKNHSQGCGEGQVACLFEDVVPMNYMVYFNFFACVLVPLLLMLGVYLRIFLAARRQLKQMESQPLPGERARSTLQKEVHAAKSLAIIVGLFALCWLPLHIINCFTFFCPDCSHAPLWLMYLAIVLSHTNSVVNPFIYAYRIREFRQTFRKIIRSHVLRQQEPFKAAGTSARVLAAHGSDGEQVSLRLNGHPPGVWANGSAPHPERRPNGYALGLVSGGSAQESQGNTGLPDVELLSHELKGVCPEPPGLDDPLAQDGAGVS

Adenosine receptor A2b [8] = target: T2, Adenosine receptor A2b (Homo sapiens, UniProt P29275); assay: Displacement of [3H]PSB-603 from human recombinant adenosine A2B receptor expressed in CHO cells; type: cell-based
T2 sequence (P29275 whole entry): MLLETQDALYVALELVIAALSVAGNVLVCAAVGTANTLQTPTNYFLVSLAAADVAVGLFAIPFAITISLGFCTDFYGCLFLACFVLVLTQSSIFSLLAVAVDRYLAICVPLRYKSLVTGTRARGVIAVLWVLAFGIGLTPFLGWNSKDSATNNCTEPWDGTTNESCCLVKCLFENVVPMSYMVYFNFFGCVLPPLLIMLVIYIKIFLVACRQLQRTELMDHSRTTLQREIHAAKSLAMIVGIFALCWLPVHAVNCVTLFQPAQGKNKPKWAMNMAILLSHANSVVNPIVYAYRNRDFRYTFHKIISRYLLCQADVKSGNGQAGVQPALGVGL
In short: (§2)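 CHO cell membranes expressing the human receptor. Radioligands: A1 [3H]CCPA; A2B [3H]ZM241385 or [3H]PSB-603; A3 [3H]PSB-11. […] Potent compounds run at 6–7 concentrations spanning 3 orders of magnitude; Ki ± SEM.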

Adenosine receptor A2a [9] = target: Adenosine receptor A2a (Rattus norvegicus, UniProt P30543); assay: Displacement of [3H]MSX-2 from adenosine A2A receptor in rat brain striatal membrane; type: cell membranes
Sequence of Adenosine receptor A2a (Rattus norvegicus, UniProt P30543) (P30543 whole entry): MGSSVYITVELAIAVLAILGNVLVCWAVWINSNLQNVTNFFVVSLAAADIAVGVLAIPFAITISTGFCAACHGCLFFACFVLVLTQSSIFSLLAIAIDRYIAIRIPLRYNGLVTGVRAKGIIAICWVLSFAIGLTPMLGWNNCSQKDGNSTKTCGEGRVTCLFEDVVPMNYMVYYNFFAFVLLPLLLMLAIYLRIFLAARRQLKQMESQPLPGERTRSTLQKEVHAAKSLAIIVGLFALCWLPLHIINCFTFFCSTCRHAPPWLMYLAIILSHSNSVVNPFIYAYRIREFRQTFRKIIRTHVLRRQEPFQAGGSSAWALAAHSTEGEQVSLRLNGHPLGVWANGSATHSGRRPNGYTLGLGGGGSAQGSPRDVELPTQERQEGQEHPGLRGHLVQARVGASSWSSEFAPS

Mus musculus [10] = assay: Neurotoxicity in F1 albino mouse assessed as minimal motor impairment at 300 mg/kg, ip after 0.5 hrs by rotorod test; type: toxicity, organism-based; parameters: dose 300 mg/kg, route intraperitoneal; details: in vivo; in short: as §1
Mus musculus [11] = assay: Anticonvulsant activity in F1 albino mouse assessed as protection against subcutaneous pentylenetetrazole-induced seizures at 300 mg/kg, ip after 0.25 hrs; type: functional, organism-based; parameters: dose 300 mg/kg; in short: as §1
Mus musculus [12] = assay: Anticonvulsant activity in F1 albino mouse assessed as protection against maximal electroshock-induced seizures at 300 mg/kg, ip after 1 hr; type: functional, organism-based; parameters: dose 300 mg/kg; in short: as §1
Rattus norvegicus = organism: Rattus norvegicus; assay: Selectivity ratio of Ki for adenosine A1 receptor in rat brain cortical membrane to Ki for adenosine A2A receptor in rat brain striatal membrane; type: cell membranes
In short: (§3)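 Ki ratios from radioligand competition binding. Rat A1 used brain cortical membranes and rat A2A used brain striatal membranes. Human A1 and A2A used membranes of CHO cells expressing the receptors. A1 radioligand [³H]CCPA; A2A radioligand [³H]MSX-2. Potent compounds were tested at 6–7 concentrations spanning 3 orders of magnitude.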

Adenosine receptor A1 [13] = target: T3, Adenosine receptor A1 (Rattus norvegicus, UniProt P25099); assay: Displacement of [3H]CCPA from adenosine A1 receptor in rat brain cortical membrane; type: cell membranes
T3 sequence (P25099 whole entry): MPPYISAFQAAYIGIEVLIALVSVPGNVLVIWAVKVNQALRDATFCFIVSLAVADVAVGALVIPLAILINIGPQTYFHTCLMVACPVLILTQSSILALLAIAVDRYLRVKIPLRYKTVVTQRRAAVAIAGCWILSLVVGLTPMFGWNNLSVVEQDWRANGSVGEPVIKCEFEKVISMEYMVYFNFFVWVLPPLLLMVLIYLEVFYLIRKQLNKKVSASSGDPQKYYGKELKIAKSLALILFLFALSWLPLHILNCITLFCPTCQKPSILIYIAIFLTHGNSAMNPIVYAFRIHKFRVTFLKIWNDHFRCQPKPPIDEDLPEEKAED

Mus musculus [14] = assay: Anticonvulsant activity in F1 albino mouse assessed as protection against maximal electroshock-induced seizures at 300 mg/kg, ip after 0.5 hrs; type: functional, organism-based; parameters: dose 300 mg/kg; in short: as §1
Mus musculus [15] = assay: Neurotoxicity in F1 albino mouse assessed as minimal motor impairment at 300 mg/kg, ip after 4 hrs by rotorod test; type: toxicity, organism-based; parameters: dose 300 mg/kg, route intraperitoneal; details: in vivo; in short: as §1
Adenosine receptor A3 = target: T4, Adenosine receptor A3 (Homo sapiens, UniProt P0DMS8); assay: Displacement of [3H]PSB-11 from human recombinant adenosine A3 receptor expressed in CHO cells; type: cell-based
T4 sequence (P0DMS8 whole entry): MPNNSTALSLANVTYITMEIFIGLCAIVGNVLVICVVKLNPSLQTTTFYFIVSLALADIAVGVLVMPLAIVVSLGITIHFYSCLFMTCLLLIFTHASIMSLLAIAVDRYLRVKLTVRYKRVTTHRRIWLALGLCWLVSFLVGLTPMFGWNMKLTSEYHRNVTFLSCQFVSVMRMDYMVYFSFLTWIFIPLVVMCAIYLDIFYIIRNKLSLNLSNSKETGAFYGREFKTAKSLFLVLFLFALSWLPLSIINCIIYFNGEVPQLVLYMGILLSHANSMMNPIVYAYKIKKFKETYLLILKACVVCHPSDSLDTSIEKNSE

Mus musculus [16] = assay: Anticonvulsant activity in F1 albino mouse assessed as protection against subcutaneous pentylenetetrazole-induced seizures at 300 mg/kg, ip after 0.5 hrs; type: functional, organism-based; parameters: dose 300 mg/kg; in short: as §1
[17] = target: T5, Adenosine receptor A1 (Rattus norvegicus) (UniProt P25099); assay: Displacement of [3H]CCPA from adenosine A1 receptor in rat brain cortical membrane at 25 uM; type: cell membranes
T5 sequence (whole entry): T3 sequence (P25099 whole entry)

[18] = target: T6, Adenosine receptor A3 (Homo sapiens) (UniProt P0DMS8); assay: Displacement of [3H]PSB-11 from human recombinant adenosine A3 receptor expressed in CHO cells at 10 uM; type: cell-based; in short: as §2
T6 sequence (whole entry): T4 sequence (P0DMS8 whole entry)

[19] = target: T7, Adenosine receptor A2b (Homo sapiens) (UniProt P29275); assay: Displacement of [3H]PSB-603 from human recombinant adenosine A2B receptor expressed in CHO cells at 10 uM; type: cell-based; in short: as §2
T7 sequence (whole entry): T2 sequence (P29275 whole entry)

Mus musculus [20] = assay: Neurotoxicity in F1 albino mouse assessed as minimal motor impairment at 300 mg/kg, ip after 1 hr by rotorod test; type: toxicity, organism-based; parameters: dose 300 mg/kg, route intraperitoneal; details: in vivo; in short: as §1
Mus musculus [21] = assay: Neurotoxicity in F1 albino mouse assessed as minimal motor impairment at 100 mg/kg, ip after 0.5 hrs by rotorod test; type: toxicity, organism-based; parameters: dose 100 mg/kg, route intraperitoneal; details: in vivo; in short: as §1
[22] = target: T7, Adenosine receptor A2b (Homo sapiens); assay: Displacement of [3H]ZM241385 from human adenosine A2B receptor expressed in CHO cells at 10 uM; type: cell-based; in short: as §2
CHO = assay: Selectivity ratio of Ki for human recombinant adenosine A2A receptor expressed in CHO cells to Ki for adenosine A2A receptor in rat brain striatal membrane; type: cell-based; in short: as §3
[23] = target: T8, Adenosine receptor A1 (Homo sapiens) (UniProt P30542); assay: Displacement of [3H]CCPA from human recombinant adenosine A1 receptor expressed in CHO cells at 10 uM; type: cell-based; in short: as §2
T8 sequence (whole entry): T1 sequence (P30542 whole entry)

Adenosine receptor A2b [24] = target: T2, Adenosine receptor A2b; assay: Displacement of [3H]ZM241385 from human adenosine A2B receptor expressed in CHO cells; type: cell-based

Ki (Adenosine receptor A1 [1]) [µM]	Ki (Adenosine receptor A2a [7]) [µM]	Ki (Adenosine receptor A2b [8]) [µM]	Ki (Adenosine receptor A2a [9]) [µM]	Ratio Ki (Rattus norvegicus)	Ki (Adenosine receptor A1 [13]) [µM]	Ki (Adenosine receptor A3) [µM]	inhibition [17] [%]	inhibition [18] [%]	SMILES	Activity (Mus musculus [2])	Activity (Mus musculus [3])	Activity (Mus musculus [4])	Activity (Mus musculus [5])	Activity (Mus musculus [6])	Activity (Mus musculus [11])	Activity (Mus musculus [12])	Activity (Mus musculus [14])	Activity (Mus musculus [15])	Activity (Mus musculus [16])	Activity (Mus musculus [20])	other results
10.3	0.847	> 10	1.93	> 5	≥ 10	> 10	39	5	Cn1c(=O)c2c(nc3n2CCCN3C2CCC2)n(C)c1=O	inactive	inactive	Non-toxic	inactive	inactive	inactive	inactive	inactive	Non-toxic	inactive	Non-toxic	Activity (Mus musculus [10]): Non-toxic; inhibition [19]: 21%
> 10	1.53	–	0.57	> 44	≥ 25	> 10	33	52	Cn1c(=O)c2c(nc3n2CCCN3C2CCCCCCC2)n(C)c1=O	inactive	inactive	Non-toxic	inactive	inactive	inactive	inactive	inactive	Non-toxic	Active	Non-toxic	Activity (Mus musculus [21]): Non-toxic; inhibition [22]: 32%; Ratio Ki (CHO): 3; inhibition [23]: 17%; Ki (Adenosine receptor A2b [24]): > 10 µM
–	–	–	3.81	7	≥ 25	–	44	–	Cn1c(=O)c2c(nc3n2CCCCN3C2CCC(O)CC2)n(C)c1=O (mixture of isomers)	inactive	inactive	Non-toxic	inactive	inactive	inactive	inactive	inactive	Non-toxic	Active	Non-toxic	Activity (Mus musculus [21]): Non-toxic
> 10	21.9	> 10	6.2	> 2	> 10	> 10	5	27	CC(=O)O[C@H]1CC[C@H](N2CCCn3c2nc2c3c(=O)n(C)c(=O)n2C)CC1	inactive	inactive	Non-toxic	inactive	inactive	inactive	inactive	inactive	Non-toxic	inactive	Non-toxic	Ratio Ki (CHO): 3; Activity (Mus musculus [10]): Non-toxic; inhibition [23]: 5%; inhibition [19]: 0%
